This passage reports Kd results from paper PMC3027307 (Biochemistry, 2010).

A word on the Kd: it is the equilibrium constant for the complex coming apart. Low values mean higher affinity, high ones lower affinity.

For the assay, the target named is P450-SS9 (cytochrome P450 from Photobacterium profundum strain SS9) (Photobacterium profundum, UniProt Q6LGK6). The assay is described as follows: absorbance. The assay is classed as binding. A digest of the protocol: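 Enzyme at 0.8-1.8 μM was titrated with fatty acids or derivatives, added from 30-140 mM acetone stocks, at 25 °C with stirring in 0.1 M Na-Hepes pH 7.4 with 0.5 mM EDTA. Absorbance spectra were PCA/SVD-resolved into high-spin, low-spin and P420 standards. Kd came from a tight-binding (square-root) equation fit.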
`CCCCCCCCCCCCCC(=O)O` [myristic acid] yielded a Kd of 0.97 ± 0.42 µM.
For the compound `CCCCCCCC/C=C\CCCCCCCC(=O)NCC(=O)O` [oleoyl glycine], the Kd came out at 49.5 ± 30 µM.
Next, `CCCCC/C=C\C/C=C\C/C=C\C/C=C\CCCC(=O)O` [arachidonic acid]: 19.2 ± 4.2 µM.
As for `CCCCC/C=C\C/C=C\C/C=C\C/C=C\CCCC(=O)NCC(=O)O` [arachidonoyl glycine], the Kd turned out to be 16.7 ± 0.1 µM.
`CCCCCCCCCCCCCCCC(=O)O` [palmitic acid] had a Kd of 24.3 ± 8.2 µM.
